Source: paper PMC3474356 (Chemistry & biology, 2011)

Experiments:
P. falciparum 3D7 strain = experiment: P. falciparum 3D7 growth inhibition; assay type: cell-based; conditions: Plasmodium falciparum, 3D7, read-out: EC50 growth 3D7
pfDHOD = target: T1, pfDHOD (Plasmodium falciparum, UniProt Q08210); experiment: pfDHOD chromogen; assay type: biochemical
T1 sequence (Q08210 24-569): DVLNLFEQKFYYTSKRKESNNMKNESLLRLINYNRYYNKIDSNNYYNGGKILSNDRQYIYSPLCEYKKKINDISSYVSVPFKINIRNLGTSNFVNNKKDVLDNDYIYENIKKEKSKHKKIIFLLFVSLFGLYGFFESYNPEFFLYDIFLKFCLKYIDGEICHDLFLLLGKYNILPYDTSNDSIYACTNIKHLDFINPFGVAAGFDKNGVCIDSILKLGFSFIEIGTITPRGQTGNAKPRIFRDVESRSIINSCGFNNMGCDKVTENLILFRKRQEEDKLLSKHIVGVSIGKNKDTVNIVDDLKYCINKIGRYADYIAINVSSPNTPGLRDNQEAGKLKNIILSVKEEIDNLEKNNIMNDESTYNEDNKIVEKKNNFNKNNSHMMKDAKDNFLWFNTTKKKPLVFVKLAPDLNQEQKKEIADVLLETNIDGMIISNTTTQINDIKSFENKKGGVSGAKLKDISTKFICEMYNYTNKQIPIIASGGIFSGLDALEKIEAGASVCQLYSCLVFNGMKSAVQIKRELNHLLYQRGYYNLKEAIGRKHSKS
Outline: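 DCIP reduction assay in 384-well format. Test compound in serial dilution; reaction started by adding pfDHOD and run for 10 min at 25 °C. Read-out A600.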

[1] = system: Dd2-scDHOD parasite strain; experiment: Transgenic Dd2-scDHOD growth inhibition; assay type: cell-based; conditions: Plasmodium falciparum, DD2, read-out: EC50 growth Dd2-scDHOD
hsCYT bc1 = hsCYT bc1 (Homo sapiens, UniProt P00156); experiment: Cytochrome c reductase activity, human; assay type: biochemical
Outline: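 Mitochondria from HEK293 cells pelleted at 400 g for 10 min, disrupted by N2 cavitation, then debris spin, 10,000 g pellet and 1–2 M sucrose gradient. Mitochondria (40 ug/ml) in 250 mM sucrose, 50 mM KH2PO4, 0.2 mM EDTA, 1 mM NaN3, 2.5 mM KCN with 50 uM cytochrome c. Started with 25 uM decylubiquinol; cytochrome c reduction read at 550 nm over the first 60 s.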

pfNDH2 = pfNDH2 (Plasmodium falciparum, UniProt Q8I302); experiment: pfNDH2 enzyme activity assay; assay type: biochemical
P. falciparum Dd2 strain = experiment: P. falciparum Dd2 growth inhibition; assay type: cell-based; conditions: Plasmodium falciparum, DD2, read-out: EC50 growth Dd2
liver stage P. berghei = experiment: P. berghei liver stage assay in HepG2 cells; assay type: cell-based; conditions: Plasmodium berghei, HepG2, 45 h, read-out: IC50 liver stage P. berghei
Outline: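 Luciferase-expressing P. berghei ANKA sporozoites (4,000, from mosquito salivary glands) infect 12,000 HepG2 cells with or without test compound; final DMSO 0.3%. Parasite growth is read by luciferase luminescence 45 h post-infection. Results are mean ± SD, and experiments were repeated 2-3 times.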

O=C1C(O)=C([C@H]2CC[C@H](c3ccc(Cl)cc3)CC2)C(=O)c2ccccc21 [atovaquone] was tested. Which EC50 (P. falciparum 3D7 strain) did it give?
The EC50 was 1 nM.

And the IC50 (pfDHOD)?
Its IC50 is over 20000 nM.

And the EC50 [1]?
Its EC50 is over 5000 nM.

What about the IC50 (hsCYT bc1) of the same molecule?
The IC50 was 350 ± 12 nM.

And the IC50 (pfNDH2)?
The IC50 was over 20000 nM.

What about the EC50 (P. falciparum Dd2 strain) of the same molecule?
The EC50 was 1 nM.

And the IC50 (liver stage P. berghei)?
The IC50 was 0.3 nM.
